Test results: ChEMBL document CHEMBL4346670, “Discovery of Novel Janus Kinase (JAK) and Histone Deacetylase (HDAC) Dual Inhibitors for the Treatment of Hematological Malignancies” (J Med Chem, 2019)

Assays:
K562 [1] = assay: Induction of apoptosis in human K562 cells assessed as late apoptotic cells at 1 uM after 24 hrs by Annexin-V/propidium iodide staining-based flow cytometric analysis (reference value: 5.87%); format: functional
Histone deacetylase 2 = Histone deacetylase 2 (Homo sapiens, UniProt Q92769); assay: Inhibition of HDAC2 (unknown origin) using Boc-Lys(acetyl)-AMC as substrate preincubated for 5 mins followed by substrate addition and measured after 30 mins by fluorescence assay
Histone deacetylase 8 = target: T1, Histone deacetylase 8 (Homo sapiens, UniProt Q9BY41); assay: Inhibition of HDAC8 (unknown origin) using Boc-Lys(trifluoroacetyl)-AMC as substrate preincubated for 5 mins followed by substrate addition and measured after 30 mins by fluorescence assay
T1 sequence (Q9BY41 whole entry): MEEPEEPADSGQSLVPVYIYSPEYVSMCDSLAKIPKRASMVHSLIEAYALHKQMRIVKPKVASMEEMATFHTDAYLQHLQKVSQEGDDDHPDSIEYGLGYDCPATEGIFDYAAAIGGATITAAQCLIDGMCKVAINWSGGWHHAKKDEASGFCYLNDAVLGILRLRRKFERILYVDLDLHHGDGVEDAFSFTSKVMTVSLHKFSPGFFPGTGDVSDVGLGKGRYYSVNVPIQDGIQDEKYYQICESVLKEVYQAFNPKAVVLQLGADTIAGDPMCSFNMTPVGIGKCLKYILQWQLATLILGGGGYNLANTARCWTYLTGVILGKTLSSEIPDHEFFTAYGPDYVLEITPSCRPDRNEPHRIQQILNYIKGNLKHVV

HEL [2] = assay: Induction of apoptosis in HEL cells assessed as early apoptotic cells at 1 uM after 24 hrs by Annexin-V/propidium iodide staining-based flow cytometric analysis (reference value: 12.5%); format: functional, Homo sapiens
MOLT-4 = assay: Antiproliferative activity against human MOLT4 cells assessed as reduction in cell viability after 48 hrs by MTT assay; format: functional, cell-based; settings: MOLT-4, 48 h
Procedure, shortened: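 Cells kept in RPMI1640 with 10% FBS at 37 °C, 5% CO2. Seeded and grown for 12 h, then exposed to a range of compound concentrations for 48 h. 0.5% MTT added for 4 h, formazan dissolved in DMSO, absorbance read at 570 nm.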

[3] = target: T2, Protein deacetylase HDAC6 (Homo sapiens, UniProt Q9UBN7); assay: Inhibition of HDAC6 (unknown origin) using Boc-Lys(acetyl)-AMC as substrate preincubated for 5 mins followed by substrate addition and measured after 30 mins by fluorescence assay
T2 sequence (Q9UBN7 whole entry): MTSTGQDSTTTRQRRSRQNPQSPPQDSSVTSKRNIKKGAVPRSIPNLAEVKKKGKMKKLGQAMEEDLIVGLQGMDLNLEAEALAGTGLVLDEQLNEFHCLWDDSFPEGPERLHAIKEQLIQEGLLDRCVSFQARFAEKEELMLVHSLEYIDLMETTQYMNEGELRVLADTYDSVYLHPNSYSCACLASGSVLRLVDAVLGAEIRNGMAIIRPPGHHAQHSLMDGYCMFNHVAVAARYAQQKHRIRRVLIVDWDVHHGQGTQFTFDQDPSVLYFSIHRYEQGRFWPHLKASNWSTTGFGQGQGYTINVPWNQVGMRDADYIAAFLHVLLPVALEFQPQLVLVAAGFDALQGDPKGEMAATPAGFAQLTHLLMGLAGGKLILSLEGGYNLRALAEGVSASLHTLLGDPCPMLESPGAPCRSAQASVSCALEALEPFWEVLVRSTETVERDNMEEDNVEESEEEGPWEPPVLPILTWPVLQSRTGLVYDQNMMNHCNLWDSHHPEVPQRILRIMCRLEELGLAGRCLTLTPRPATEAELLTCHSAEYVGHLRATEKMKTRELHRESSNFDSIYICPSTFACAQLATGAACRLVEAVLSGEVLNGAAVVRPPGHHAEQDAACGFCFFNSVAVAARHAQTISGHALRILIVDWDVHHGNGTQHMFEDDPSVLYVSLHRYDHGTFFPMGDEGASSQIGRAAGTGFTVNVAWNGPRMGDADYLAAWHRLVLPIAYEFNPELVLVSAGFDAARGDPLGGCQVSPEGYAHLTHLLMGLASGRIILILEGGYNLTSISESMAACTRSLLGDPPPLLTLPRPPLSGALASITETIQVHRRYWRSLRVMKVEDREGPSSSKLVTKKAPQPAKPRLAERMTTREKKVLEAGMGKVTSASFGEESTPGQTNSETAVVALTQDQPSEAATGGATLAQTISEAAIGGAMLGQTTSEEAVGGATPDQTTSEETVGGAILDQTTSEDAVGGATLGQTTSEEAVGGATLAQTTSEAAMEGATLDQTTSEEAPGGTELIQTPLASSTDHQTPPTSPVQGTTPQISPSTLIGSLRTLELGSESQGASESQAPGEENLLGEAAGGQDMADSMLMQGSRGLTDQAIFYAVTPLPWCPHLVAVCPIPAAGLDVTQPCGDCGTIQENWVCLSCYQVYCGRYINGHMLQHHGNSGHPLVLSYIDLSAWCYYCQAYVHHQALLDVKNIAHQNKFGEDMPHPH

K562 [4] = assay: Antiproliferative activity against human K562 cells assessed as reduction in cell viability after 48 hrs by MTT assay; format: functional, cell-based; settings: K562, 48 h
K562 [5] = assay: Induction of apoptosis in human K562 cells assessed as necrotic apoptotic cells at 1 uM after 24 hrs by Annexin-V/propidium iodide staining-based flow cytometric analysis (reference value: 0.827%); format: functional
HEL [6] = assay: Antiproliferative activity against HEL cells harboring JAK2 V617F mutant assessed as reduction in cell viability after 48 hrs by MTT assay; format: functional, cell-based; settings: Homo sapiens
[7] = target: Non-receptor tyrosine-protein kinase TYK2 (Homo sapiens, UniProt P29597); assay: Inhibition of recombinant human TYK2 using Ulight-CAGAGAIETDKEYYTVKD as substrate measured after 60 mins by LANCE assay
Procedure, shortened: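 Human recombinant JAK enzyme assays run by a contract lab. IC50 was taken from a non-linear curve fit, with all parameters allowed to float. Assays were run in replicate (n>2) and reported as mean ± SD.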

Chain of Histone deacetylase 2 (Q92769 whole entry): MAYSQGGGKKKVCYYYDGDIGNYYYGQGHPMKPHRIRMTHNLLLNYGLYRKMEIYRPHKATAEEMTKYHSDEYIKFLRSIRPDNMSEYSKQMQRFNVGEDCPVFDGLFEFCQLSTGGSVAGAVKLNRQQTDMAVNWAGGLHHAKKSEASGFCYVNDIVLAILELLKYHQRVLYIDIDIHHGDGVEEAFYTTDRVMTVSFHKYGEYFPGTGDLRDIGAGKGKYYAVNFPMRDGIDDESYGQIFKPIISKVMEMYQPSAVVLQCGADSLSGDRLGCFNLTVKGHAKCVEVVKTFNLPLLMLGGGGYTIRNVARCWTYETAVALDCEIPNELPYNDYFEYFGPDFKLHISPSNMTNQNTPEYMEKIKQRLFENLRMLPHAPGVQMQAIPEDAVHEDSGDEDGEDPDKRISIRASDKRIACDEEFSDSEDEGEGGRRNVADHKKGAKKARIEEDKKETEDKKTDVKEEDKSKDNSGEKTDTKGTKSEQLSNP
Chain of Non-receptor tyrosine-protein kinase TYK2 (P29597 whole entry): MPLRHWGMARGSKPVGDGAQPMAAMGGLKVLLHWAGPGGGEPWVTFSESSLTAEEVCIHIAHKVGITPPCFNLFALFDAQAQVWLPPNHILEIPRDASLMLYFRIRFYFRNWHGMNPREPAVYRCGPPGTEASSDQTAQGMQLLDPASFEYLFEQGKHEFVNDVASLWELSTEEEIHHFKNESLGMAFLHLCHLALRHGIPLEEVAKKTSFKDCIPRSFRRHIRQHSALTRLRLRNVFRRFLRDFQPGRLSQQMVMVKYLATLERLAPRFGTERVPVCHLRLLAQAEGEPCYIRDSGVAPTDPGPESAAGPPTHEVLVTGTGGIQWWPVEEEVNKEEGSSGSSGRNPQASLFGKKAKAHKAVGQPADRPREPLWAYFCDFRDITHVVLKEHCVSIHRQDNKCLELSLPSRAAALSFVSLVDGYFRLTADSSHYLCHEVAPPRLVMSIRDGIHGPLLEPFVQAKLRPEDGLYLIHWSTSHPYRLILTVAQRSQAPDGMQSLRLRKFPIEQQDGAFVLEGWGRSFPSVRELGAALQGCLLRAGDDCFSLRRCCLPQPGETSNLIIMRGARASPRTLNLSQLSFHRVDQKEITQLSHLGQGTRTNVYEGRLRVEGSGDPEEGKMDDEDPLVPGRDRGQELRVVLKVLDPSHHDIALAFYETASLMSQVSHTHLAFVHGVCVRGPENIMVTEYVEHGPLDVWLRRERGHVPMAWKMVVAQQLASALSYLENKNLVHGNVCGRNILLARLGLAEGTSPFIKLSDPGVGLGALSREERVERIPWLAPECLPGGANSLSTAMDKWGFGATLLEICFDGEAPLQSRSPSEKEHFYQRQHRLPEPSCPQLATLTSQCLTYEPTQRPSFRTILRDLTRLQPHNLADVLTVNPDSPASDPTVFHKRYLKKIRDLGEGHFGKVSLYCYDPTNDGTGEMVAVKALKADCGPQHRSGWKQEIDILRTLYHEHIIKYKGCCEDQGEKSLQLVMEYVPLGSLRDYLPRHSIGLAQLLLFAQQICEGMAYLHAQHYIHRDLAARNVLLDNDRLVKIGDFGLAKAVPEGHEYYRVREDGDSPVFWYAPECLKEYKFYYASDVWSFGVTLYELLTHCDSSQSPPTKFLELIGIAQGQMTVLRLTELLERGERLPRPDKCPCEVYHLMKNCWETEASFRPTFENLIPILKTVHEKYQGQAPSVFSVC

IC50 (Histone deacetylase 2) [nM]	IC50 (Histone deacetylase 8) [nM]	IC50 (MOLT-4) [nM]	IC50 [3] [nM]	IC50 (K562 [4]) [nM]	IC50 [7] [nM]	Compound	Activity (K562 [1]) [%]	Activity (HEL [2]) [%]	Activity (K562 [5]) [%]	IC50 (HEL [6]) [nM]
120	2470	80	14	490	49	O=C(CCCCCn1cc(Nc2ncc(Cl)c(Nc3ccc(Cl)cc3)n2)cn1)NO	46.9	27.8	1.07	90
130	840	130	41	380	67	O=C(CCCCCCn1cc(Nc2ncc(Cl)c(Nc3cccc(Cl)c3)n2)cn1)NO	30	22.8	1.14	140
